# Measurements from ChEMBL document CHEMBL4390675, “Dopamine D4 Receptor-Selective Compounds Reveal Structure-Activity Relationships that Engender Agonist Efficacy” (J Med Chem, 2019).
# Activity calls are given as the source filed them. The calls are words filed in the database; no cut-off is given here.
# Legend:
# [1] = molecular target: T1, D(3) dopamine receptor (Homo sapiens, UniProt P35462); experiment: Displacement of [3H]N-methylspiperone from human D3 receptor expressed in HEK293 cell membranes measured after 60 mins by scintillation counting method
# T1 sequence (P35462 whole entry): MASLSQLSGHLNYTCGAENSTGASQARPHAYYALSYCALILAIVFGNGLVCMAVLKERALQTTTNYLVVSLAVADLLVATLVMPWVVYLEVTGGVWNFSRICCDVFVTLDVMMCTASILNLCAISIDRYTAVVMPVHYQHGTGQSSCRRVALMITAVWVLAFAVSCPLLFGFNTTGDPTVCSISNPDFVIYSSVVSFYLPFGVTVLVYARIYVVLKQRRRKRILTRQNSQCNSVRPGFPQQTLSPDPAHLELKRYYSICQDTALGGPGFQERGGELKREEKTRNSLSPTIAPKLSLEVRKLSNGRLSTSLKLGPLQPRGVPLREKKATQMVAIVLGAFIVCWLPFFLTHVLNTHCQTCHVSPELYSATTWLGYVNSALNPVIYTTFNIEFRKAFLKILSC
# Method in brief: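 HEK293 cells stably expressing human D3R; membranes in EBSS buffer pH 7.4, stored at −80 °C. 20 μg protein/well with 0.4 nM [3H]N-methylspiperone (final), half-log dilutions in 30% DMSO, in triplicate. 60 min at room temperature, then GF/B filtration. Nonspecific binding with 10 μM (+)-butaclamol.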
# [2] = molecular target: T2, D(2) dopamine receptor (Homo sapiens, UniProt P14416); experiment: Agonist activity at human D2L receptor expressed in CHOK1 cells assessed as inhibition of forskolin-induced cAMP accumulation measured after 30 mins by Eu-cAMP tracer based TR-FRET assay; format: cell-based
# T2 sequence (P14416 whole entry, canonical isoform): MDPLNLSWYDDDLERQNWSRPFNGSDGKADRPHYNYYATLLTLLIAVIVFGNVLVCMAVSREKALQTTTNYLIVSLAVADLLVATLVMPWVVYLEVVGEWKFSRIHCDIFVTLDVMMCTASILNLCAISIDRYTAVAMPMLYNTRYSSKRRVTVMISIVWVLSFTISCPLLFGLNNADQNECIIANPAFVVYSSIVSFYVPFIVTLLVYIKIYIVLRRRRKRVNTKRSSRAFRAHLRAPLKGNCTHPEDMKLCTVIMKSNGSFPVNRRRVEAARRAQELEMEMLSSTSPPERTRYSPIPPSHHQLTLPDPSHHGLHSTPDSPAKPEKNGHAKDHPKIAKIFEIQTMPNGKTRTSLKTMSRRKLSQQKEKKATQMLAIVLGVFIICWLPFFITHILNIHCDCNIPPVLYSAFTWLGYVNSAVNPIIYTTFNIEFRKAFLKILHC
# Method in brief: (§1)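 LANCE Ultra TR-FRET cAMP assay in CHO-K1 cells stably expressing human D2R long isoform or D4R. Cells were plated in HBSS/5 mM HEPES/0.2 μM metabisulfite, then immediately given compound plus forskolin (10 μM final) for 30 min at room temperature. Eu-cAMP tracer and ULight-anti-cAMP were added for 2 h in the dark. Values are % of maximal dopamine signal, nonlinear regression of triplicate runs, n = 3–4.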
# [3] = molecular target: T2, D(2) dopamine receptor; experiment: Antagonist activity at human D2L receptor expressed in CHOK1 cells assessed as suppression of dopamine-induced inhibition of forskolin-stimulated cAMP accumulation measured after 30 mins by Eu-cAMP tracer based TR-FRET assay relative to dopamine; format: cell-based; settings: 0.5 h
# [4] = molecular target: T3, D(4) dopamine receptor (Homo sapiens, UniProt P21917); experiment: Agonist activity at human D4 receptor expressed in CHOK1 cells assessed as inhibition of forskolin-induced cAMP accumulation measured after 30 mins by Eu-cAMP tracer based TR-FRET assay; format: functional, cell-based; method in brief: as §1
# T3 sequence (P21917 whole entry): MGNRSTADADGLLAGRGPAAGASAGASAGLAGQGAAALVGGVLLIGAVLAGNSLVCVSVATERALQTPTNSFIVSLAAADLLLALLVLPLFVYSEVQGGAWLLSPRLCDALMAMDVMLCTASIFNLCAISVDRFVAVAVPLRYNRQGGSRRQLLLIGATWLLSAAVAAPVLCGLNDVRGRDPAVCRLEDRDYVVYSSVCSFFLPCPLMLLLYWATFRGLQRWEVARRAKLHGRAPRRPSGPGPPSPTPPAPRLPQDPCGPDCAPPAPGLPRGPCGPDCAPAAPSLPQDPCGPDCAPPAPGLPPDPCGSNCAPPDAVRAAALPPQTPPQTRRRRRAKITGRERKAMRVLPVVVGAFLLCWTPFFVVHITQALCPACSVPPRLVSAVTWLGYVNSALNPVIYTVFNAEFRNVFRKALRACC
# [5] = molecular target: T2, D(2) dopamine receptor; experiment: Agonist activity at human D2L receptor expressed in CHOK1 cells assessed as induction of beta-arrestin recruitment measured after 90 mins by luminescence assay; format: cell-based
# Method in brief: (§2)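 PathHunter enzyme-complementation assay in CHO-K1 cells stably expressing human D2R long isoform, D3R or D4R, seeded overnight in Ham's F12/10% FBS. Compounds were diluted in PBS with 0.2 μM sodium metabisulfite and applied at multiple concentrations for 90 min at 37 °C. Detection reagent was added for 45–60 min at room temperature, then luminescence was read. Values are % of maximal dopamine response, from nonlinear regression of triplicate runs, mean ± SEM, n = 3–4.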
# [6] = molecular target: T2, D(2) dopamine receptor; experiment: Antagonist activity at human D2L receptor expressed in CHOK1 cells assessed as inhibition of dopamine-induced beta-arrestin recruitment measured after 90 mins by luminescence assay relative to control; format: cell-based
# Method in brief: (§3)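 Antagonist-mode PathHunter β-arrestin assay in CHO-K1 cells stably expressing human D2R long isoform or D3R, seeded overnight. Compound dilutions in PBS with 0.2 μM metabisulfite were co-incubated with an EC80 dopamine concentration for 90 min at 37 °C. Detection reagent was added for 45–60 min at room temperature, then luminescence was read. Values are % of dopamine EC80 response, from nonlinear regression of triplicate runs, n = 3–4.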
# [7] = molecular target: T1, D(3) dopamine receptor; experiment: Agonist activity at human D3 receptor expressed in CHOK1 cells assessed as induction of beta-arrestin recruitment measured after 90 mins by luminescence assay; format: cell-based; method in brief: as §2
# [8] = molecular target: T1, D(3) dopamine receptor; experiment: Antagonist activity at human D3 receptor expressed in CHOK1 cells assessed as inhibition of dopamine-induced beta-arrestin recruitment measured after 90 mins by luminescence assay; format: cell-based; method in brief: as §3
# [9] = molecular target: T3, D(4) dopamine receptor; experiment: Agonist activity at human D4 receptor expressed in CHOK1 cells assessed as induction of beta-arrestin recruitment measured after 90 mins by luminescence assay; format: cell-based; method in brief: as §2
# [10] = molecular target: T3, D(4) dopamine receptor; experiment: Displacement of [3H]N-methylspiperone from human D4.4 receptor expressed in HEK293 cell membranes measured after 60 mins by scintillation counting method
# Method in brief: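 Frozen HEK293 membranes stably expressing human D4.4R (30 μg/well) in EBSS-bicarbonate buffer, pH 7.4, were incubated with 0.4 nM [3H]N-methylspiperone and half-log compound dilutions (30% DMSO vehicle) for 60 min at room temperature. Nonspecific binding was defined by 10 μM (+)-butaclamol. Samples were filtered on GF/B filters and counted by scintillation.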
# [11] = molecular target: T1, D(3) dopamine receptor; experiment: Displacement of [3H](R)-(+)-7-OH-DPAT from human D3 receptor expressed in HEK293 cell membranes measured after 90 mins by scintillation counting method
# Method in brief: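 Fresh HEK293 hD3R membranes (40 μg/well) in 50 mM Tris, 10 mM MgCl2, 1 mM EDTA, pH 7.4 were incubated with 0.5 nM [3H]-(R)-(+)-7-OH-DPAT and half-log compound dilutions in 30% DMSO for 90 min at room temperature. Nonspecific binding was defined with 10 μM (+)-butaclamol. Samples were filtered on PEI-soaked GF/B filters and counted by scintillation.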
# [12] = molecular target: T3, D(4) dopamine receptor; experiment: Displacement of [3H](R)-(+)-7-OH-DPAT from human D4.4 receptor expressed in HEK293 cell membranes measured after 90 mins by scintillation counting method
# Method in brief: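 HEK293 cells stably expressing human D4.4R; membranes used fresh in 50 mM Tris, 10 mM MgCl2, 1 mM EDTA, pH 7.4. 60 μg protein/well with 3 nM [3H]-(R)-(+)-7-OH-DPAT (final), half-log dilutions in 30% DMSO, in triplicate. 90 min at room temperature, then GF/B filtration. Nonspecific binding with 10 μM (+)-butaclamol.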
# [13] = molecular target: T4, D(4) dopamine receptor (Homo sapiens) (UniProt P21917); experiment: Agonist activity at human D4 receptor expressed in CHOK1 cells assessed as inhibition of forskolin-induced cAMP accumulation measured after 30 mins by Eu-cAMP tracer based TR-FRET assay relative to dopamine; format: functional, cell-based; method in brief: as §1
# T4 sequence (whole entry): T3 sequence (P21917 whole entry)
# [14] = molecular target: T4, D(4) dopamine receptor (Homo sapiens); experiment: Antagonist activity at human D4 receptor expressed in CHOK1 cells assessed as suppression of dopamine-induced inhibition of forskolin-stimulated cAMP accumulation measured after 30 mins by Eu-cAMP tracer based TR-FRET assay relative to dopamine; format: functional, cell-based; parameters: concentration or dose not given beside the values
# [15] = molecular target: T3, D(4) dopamine receptor; experiment: Antagonist activity at human D4 receptor expressed in CHOK1 cells assessed as suppression of dopamine-induced inhibition of forskolin-stimulated cAMP accumulation measured after 30 mins by Eu-cAMP tracer based TR-FRET assay; format: functional, cell-based
# [16] = molecular target: T4, D(4) dopamine receptor (Homo sapiens); experiment: Agonist activity at human D4 receptor expressed in CHOK1 cells assessed as induction of beta-arrestin recruitment measured after 90 mins by luminescence assay relative to control; format: cell-based; method in brief: as §2
# [17] = molecular target: T4, D(4) dopamine receptor (Homo sapiens); experiment: Antagonist activity at human D4 receptor expressed in CHOK1 cells assessed as inhibition of dopamine-induced beta-arrestin recruitment measured after 90 mins by luminescence assay relative to control; format: cell-based; parameters: concentration or dose not given beside the values
# [18] = molecular target: T3, D(4) dopamine receptor; experiment: Antagonist activity at human D4 receptor expressed in CHOK1 cells assessed as inhibition of dopamine-induced beta-arrestin recruitment measured after 90 mins by luminescence assay; format: cell-based; settings: read-out: IC50
# [19] = molecular target: D(1A) dopamine receptor (Homo sapiens) (UniProt P21728); experiment: Agonist activity at D1 receptor (unknown origin) stably expressed in CHOK1 cells assessed as induction of beta-arrestin recruitment measured after 90 mins by luminescence assay; format: cell-based
# Sequence of D(1A) dopamine receptor (Homo sapiens) (P21728 whole entry): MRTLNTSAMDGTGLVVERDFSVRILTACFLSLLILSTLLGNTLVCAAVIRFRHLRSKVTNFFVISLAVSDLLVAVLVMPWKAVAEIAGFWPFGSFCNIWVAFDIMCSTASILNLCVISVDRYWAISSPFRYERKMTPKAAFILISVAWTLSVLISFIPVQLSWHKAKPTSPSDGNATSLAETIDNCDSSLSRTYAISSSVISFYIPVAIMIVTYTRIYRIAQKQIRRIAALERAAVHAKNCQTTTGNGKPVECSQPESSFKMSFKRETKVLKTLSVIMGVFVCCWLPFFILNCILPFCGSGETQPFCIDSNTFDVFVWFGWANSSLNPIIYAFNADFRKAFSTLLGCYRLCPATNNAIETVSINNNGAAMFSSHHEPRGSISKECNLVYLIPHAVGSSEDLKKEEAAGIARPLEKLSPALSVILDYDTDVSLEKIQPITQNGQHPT
# [20] = molecular target: D(1B) dopamine receptor (Homo sapiens) (UniProt P21918); experiment: Agonist activity at D5 receptor (unknown origin) stably expressed in CHOK1 cells assessed as induction of beta-arrestin recruitment measured after 90 mins by luminescence assay; format: cell-based
# Sequence of D(1B) dopamine receptor (Homo sapiens) (P21918 whole entry): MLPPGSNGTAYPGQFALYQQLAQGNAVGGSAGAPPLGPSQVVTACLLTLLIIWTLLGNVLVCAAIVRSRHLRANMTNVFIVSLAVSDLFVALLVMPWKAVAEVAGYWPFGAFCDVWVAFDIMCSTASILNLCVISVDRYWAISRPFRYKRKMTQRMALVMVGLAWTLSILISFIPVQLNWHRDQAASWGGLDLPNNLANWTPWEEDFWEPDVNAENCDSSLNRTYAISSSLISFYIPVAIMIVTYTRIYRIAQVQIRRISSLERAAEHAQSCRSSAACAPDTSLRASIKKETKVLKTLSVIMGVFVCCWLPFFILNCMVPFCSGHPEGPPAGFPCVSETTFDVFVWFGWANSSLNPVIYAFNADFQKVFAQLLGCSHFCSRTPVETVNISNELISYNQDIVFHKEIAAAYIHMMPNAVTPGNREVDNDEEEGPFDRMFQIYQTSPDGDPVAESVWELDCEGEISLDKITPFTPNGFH
# [21] = molecular target: D(1A) dopamine receptor (Homo sapiens) (UniProt P21728); experiment: Antagonist activity at D1 receptor (unknown origin) stably expressed in CHOK1 cells assessed as inhibition of dopamine-induced beta-arrestin recruitment measured after 90 mins by luminescence assay; format: cell-based
# [22] = molecular target: D(1B) dopamine receptor (Homo sapiens) (UniProt P21918); experiment: Antagonist activity at D5 receptor (unknown origin) stably expressed in CHOK1 cells assessed as inhibition of dopamine-induced beta-arrestin recruitment measured after 90 mins by luminescence assay; format: cell-based
SMILES,Ki [1] [nM],EC50 [2],inhibition (INH) [3] [%],EC50 [4],EC50 [5],INH [6] [%],EC50 [7],IC50 [8],EC50 [9],Ki [10] [nM],Ki [11] [nM],Ki [12] [nM],Emax [13] [%],EC50 ([4]; read-out: EC50) [nM],inhibition [14] [%],IC50 [15] [nM],IC50 ([8]; read-out: IC50) [nM],Emax [16] [%],EC50 ([9]; read-out: EC50) [nM],IC50 [18] [nM],further results
Cc1cccc(NC(=O)CN2CCC(c3ccc(Cl)cc3)CC2)c1,26300,Not Active,97.5,Not Active,Not Active,100,Not Active,Not Active,Not Active,,,,,,,,,,,,
Cc1cccc(NC(=O)CN2CCC(c3ccccc3)CC2)c1,433,Not Active,100,,Not Active,99.7,Not Active,,,25.8,777,1.4,32.9,15.4,46.7,2,> 50000,14,242,135,inhibition [17]: 93.3%; Activity [19]: inactive; Activity [20]: inactive; inhibition [21]: inactive; inhibition [22]: inactive
Cc1ccc(C2CCN(CC(=O)Nc3cccc(C)c3)CC2)nc1,> 50000,Not Active,100,Not Active,Not Active,100,Not Active,Not Active,Not Active,41.7,> 10000,6.87,,,,453,,,,394,
Cc1ccc(C2CCN(CC(=O)Nc3cccc(C)c3)CC2)cc1,3680,Not Active,100,Not Active,Not Active,100,Not Active,Not Active,Not Active,110,,,,,,3060,,,,7350,
Cc1cccc(NC(=O)CN2CCN(c3cccc4ccccc34)CC2)c1,11500,Not Active,100,,Not Active,100,Not Active,Not Active,,28.4,1250,1.65,27.8,108,73.8,2520,,16.4,9210,4250,inhibition [17]: 96.7%
Cc1cccc(NC(=O)CN2CCC(c3ccccn3)CC2)c1,1680,Not Active,,,Not Active,94.8,,,,54.2,167,3.95,61.9,2.7,53.8,68.4,> 100000,22.5,473,191,EC50 ([7]; read-out: EC50): > 100000 nM; inhibition [17]: 81.7%; Activity [19]: inactive; Activity [20]: inactive; inhibition [21]: inactive; inhibition [22]: inactive
Cc1cccc(NC(=O)CN2CCN(c3ccc(Cl)cn3)CC2)c1,> 50000,Not Active,98.3,Not Active,Not Active,100,Not Active,Not Active,Not Active,95,> 10000,12.5,,,,4700,,,,7780,
CCc1cccc(NC(=O)CN2CCN(c3ccc(Cl)cn3)CC2)c1,> 50000,Not Active,100,Not Active,Not Active,100,Not Active,Not Active,Not Active,172,,,,,,7060,,,,10400,
Cc1cccc(NC(=O)CCN2CCN(c3ncccn3)CC2)c1,4530,Not Active,,,Not Active,94.6,Not Active,,Not Active,526,9350,33,,568,,2120,> 50000,,,430,Activity [19]: inactive; Activity [20]: inactive; inhibition [21]: inactive; inhibition [22]: inactive
CCc1cccc(NC(=O)CN2CCC(c3ccccn3)CC2)c1,496,Not Active,96.6,,Not Active,100,Not Active,Not Active,Not Active,82.3,,,,539,,1910,,,,2620,
